Holding throughout (assay type): functional, cell-based
The nature of assay [1]: Cytotoxicity against human QGY cells by MTT assay. The procedure, abridged:
(§1)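 Colorimetric MTT assay, run as quintuplicate dose-response tests. Cytotoxic effect was plotted against log10 of drug concentration for each cell line. IC50 is the concentration that reduced the optical density of treated cells by 50% relative to untreated cells. 5-fluorouracil served as control.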
Background: Tetrazolium dyes change colour on reduction, which living cells bring about.

For assay [2], the system named is HeLa. In words: Cytotoxicity against human HeLa cells by MTT assay. The procedure, abridged:
as §1

Assay [3] concerns A549. The experiment in a line: Cytotoxicity against human A549 cells by MTT assay. The method, boiled down: as §1

Take `CCOC(=O)C12C(=O)OCC=C1COC2c1ccccc1` (centres undefined): the IC50 in assay [1] is more than 1000 µM; in assay [2], 12.8 µM; in assay [3], more than 1000 µM.
As for `CCOC(=O)C12C(=O)OCC=C1COC2c1ccccc1F` (centres undefined), the IC50 was more than 1000 µM in assay [1], 22.1 µM in assay [2] and more than 1000 µM in assay [3].
In the case of `CCOC(=O)C12C(=O)OCC=C1COC2c1ccc(F)cc1` (centres undefined), the results for the IC50 in assay [1], in assay [2] and in assay [3] were more than 1000 µM, 22.9 µM and more than 1000 µM, respectively.
Regarding `CCOC(=O)C12C(=O)OCC=C1COC2c1cccc(Cl)c1` (centres undefined), the values for the IC50 in assay [1], in assay [2] and in assay [3] were more than 1000 µM, more than 1000 µM and 28.4 µM, respectively.
As for `CCOC(=O)C12C(=O)OCC=C1COC2c1ccc(Cl)cc1` (centres undefined), the figures for the IC50 in assay [1], in assay [2] and in assay [3] were more than 1000 µM, 118 µM and more than 1000 µM, respectively.
`CCOC(=O)C12C(=O)OCC=C1COC2c1ccc(Cl)c(Cl)c1` (centres undefined): the figures for the IC50 in assay [1], in assay [2] and in assay [3] were more than 1000 µM, 72.4 µM and more than 1000 µM, respectively.
In the case of `CCOC(=O)C12C(=O)OCC=C1COC2c1ccc(Br)cc1` (centres undefined), the IC50 was more than 1000 µM in assay [1], 48.7 µM in assay [2] and more than 1000 µM in assay [3].
Regarding `CCOC(=O)C12C(=O)OCC=C1COC2c1ccc(C(C)(C)C)cc1` (centres undefined), the half-inhibitory concentration (IC50) in assay [1] is more than 1000 µM; in assay [2], 25.4 µM; in assay [3], more than 1000 µM.
With `CCOC(=O)C12C(=O)OCC=C1COC2c1ccc(OC)cc1` (centres undefined), the IC50 is more than 1000 µM in assay [1], 18.3 µM in assay [2] and 9.3 µM in assay [3].
Turning to `CCOC(=O)C12C(=O)OCC=C1COC2c1ccc(OC)c(OC)c1` (centres undefined), the IC50 in assay [1] is more than 1000 µM; in assay [2], 10 µM; in assay [3], more than 1000 µM.
On to `CCOC(=O)C12C(=O)OCC=C1COC2c1cc(OC)cc(OC)c1` (centres undefined), for which the IC50 in assay [1] is more than 1000 µM; in assay [2] it was 16 µM; in assay [3] it was more than 1000 µM.
For the compound `CCOC(=O)C12C(=O)OCC=C1COC2c1cc(OC)c(OC)c(OC)c1` (centres undefined), the IC50 in assay [1] was more than 1000 µM; in assay [2], 5.4 µM; in assay [3] it was 13.3 µM.
As to `CCOC(=O)C12C(=O)OCC=C1COC2c1ccc(N(C)C)cc1` (centres undefined), the IC50 in assay [1] is more than 1000 µM; in assay [2], 23.4 µM; in assay [3], 89.6 µM.
On to `CCOC(=O)C12C(=O)OCC=C1COC2c1ccc([N+](=O)[O-])cc1` (centres undefined), for which the IC50 in assay [1] is more than 1000 µM; in assay [2] it was 53.4 µM; in assay [3], 36.8 µM.
In the same order, the values of `CCOC(=O)C12C(=O)OCC=C1COC2c1ccco1` (centres undefined) are more than 1000 µM, 28.3 µM and more than 1000 µM.
Taken in the same sequence, the figures for `CCOC(=O)C12C(=O)OCC=C1COC2c1cccs1` (centres undefined) were more than 1000 µM, 30.4 µM and more than 1000 µM.
Consider `CCOC(=O)C12C(=O)OCC=C1COC2c1ccccn1` (centres undefined), for which the half-maximal inhibitory concentration (IC50) in assay [1] was more than 1000 µM; in assay [2], 20.7 µM; in assay [3] it was more than 1000 µM.
As for `O=c1[nH]cc(F)c(=O)[nH]1` [FLUOROURACIL], the values for the IC50 in assay [1], in assay [2] and in assay [3] were 14.1 µM, 16.1 µM and 5.6 µM, respectively.

In general, IC50 refers to the concentration that gives 50% inhibition. Read a low IC50 as higher potency.

For the origin of these results see ChEMBL document CHEMBL1777744, “Synthesis and anti-tumor activity of novel ethyl 3-aryl-4-oxo-3,3a,4,6-tetrahydro-1H-furo[3,4-c]pyran-3a-carboxylates” (Bioorg Med Chem Lett, 2011).
